High-throughput results: PubChem BioAssay, several laboratories
Sampled rows, rich in hits. Any-hit rate of the full collection: about 1.4%.
NR2E3 ag-1 – NR2E3 agonists in two-hybrid cells, primary screen, cell-based, luminescence, CHO-S, Gal4-NCOR/VP16-NR2E3 | 360,000 tested, 0.35% active | inhibition of corepressor binding, % at 3.98 µM | luciferase;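 active = inhibition above the mean of all tested compounds plus 3 SD, cut at about 70% in these data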;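 also: higher means lower luciferase signal from less NR2E3 corepressor binding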
Target sequence (Q9Y5X4 whole entry, looked up, the tested form may be a part): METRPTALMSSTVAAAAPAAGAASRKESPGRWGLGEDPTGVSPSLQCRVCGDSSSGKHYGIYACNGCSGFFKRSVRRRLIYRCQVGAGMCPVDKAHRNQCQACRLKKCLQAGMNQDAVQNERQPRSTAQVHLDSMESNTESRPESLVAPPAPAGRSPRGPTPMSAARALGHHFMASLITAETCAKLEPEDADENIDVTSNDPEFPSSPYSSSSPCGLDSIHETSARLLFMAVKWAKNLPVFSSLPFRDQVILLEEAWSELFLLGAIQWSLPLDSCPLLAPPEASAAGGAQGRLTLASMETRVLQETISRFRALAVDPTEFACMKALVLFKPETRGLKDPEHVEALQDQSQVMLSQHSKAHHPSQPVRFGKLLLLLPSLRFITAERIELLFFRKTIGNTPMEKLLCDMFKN
NR2E3 ag-2 – inhibitors of NR2E3-RetCOR corepressor binding, primary screen, NR2E3 agonist project, biochemical, TR-FRET, GST-NR2E3, biotin-RetCOR. 1536-well. inhibition of corepressor binding, % at 4.78 µM. 320,000 tested, 0.12% active;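 active = percent inhibition above the cutoff of mean plus 3 SD of all tested compounds, set per screening campaign, cut at about 20% in these data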
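Material – GST-tagged NR2E3 plus biotinylated RetCOR corepressor · Quantity – NR2E3 fusion 1.35 nM · Times – 5 h incubation at 4 °C · Medium – pH 7.5 Tris-based buffer · Technique – TR-FRET, Eu(K)-anti-GST donor, streptavidin-D2 acceptor, ex 340, em 617/671 nm · Benchmarks – high control biotin, low control 0.6% DMSO · Format – 1536-well plates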
PG9 Ab binder – binders of HIV-1 gp120 antibody PG9, primary screen, biochemical, TR-FRET; HIV-1 gp120 / PG9 antibody interaction; TR-FRET gp120-PG9 antibody binding; inhibition, % at 6.7 µM; 360,000 tested, 0.43% active; AID 624416, 2012; in the data active = inhibition above about 8.5%
NR1D1 modulator – modulators of Rev-erb alpha DNA binding, primary screen, biochemical, FITC-DNA, fluorescence polarization, uHTS; Nuclear receptor subfamily 1 group D member 1 (Homo sapiens), P20393; Rev-erbα–FITC-DNA binding, 90 min; activity, % at 10 µM; 370,000 tested, 0.79% active; AID 1259318, 2017;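 active = activity above about 14%, limit read from the data; passing the limit was not always enough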
NR2E3 ag confirm – NR2E3 agonist confirmation in cells, cell-based, luminescence, CHO-S two-hybrid | shares compounds with NR2E3 ag-1 | AID 624378, 2012 | 2,300 tested, 51% active | CHO-S mammalian two-hybrid NR2E3-NCOR, luciferase luminescence | inhibition, % at 3.98 µM;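 active = average inhibition above a cutoff equal to the mean inhibition of all tested compounds plus one SD, cut at about 70% in these data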
GAL4-VP16 luc – GAL4-VP16 reporter modulators, confirmation, counter-screen for NR2E3 agonist project, cell-based, luminescence, CHO-S, high throughput. 2,300 tested, 29% active. CHO-S GAL4-VP16 luciferase reporter. AID 624379, 2012. shares compounds with NR2E3 ag-1. inhibition, % at 3.98 µM;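 active = mean inhibition above a cutoff equal to the average over all tested compounds plus one standard deviation, cut at about 70% in these data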;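 also: luciferase from a UAS reporter driven by GAL4-VP16 transactivation; higher means less reporter light so more repression of VP16 activity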
Each line names hits and unclear results; the compound was inactive in the other large screens (follow-up assays come after a bar, where shown).

CC[C@H]1CN2CCc3cc(OC)c(OC)cc3C2C[C@@H]1C[C@H]1NCCc2cc(OC)c(OC)cc21 (stereo partly drawn)	NR2E3 ag-1 104.0 | NR2E3 ag confirm 97.6 | GAL4-VP16 luc 97.7
NC1=NC(=Nc2cccc(S(N)(=O)=O)c2)c2ccccc21	none
C=CCn1c(SCC(=O)Nc2sccc2C(N)=O)nc2sc(CC)cc2c1=O	none | NR2E3 ag confirm inactive | GAL4-VP16 luc inactive
O=[N+]([O-])c1cc(-c2cnc3ccccc3n2)ccc1Oc1ccc(Cl)cc1	none
CCC[C@H]1[C@@H](NC(=O)c2ccc(OC)cc2)CC[C@@]23CCCN2C(=O)CCC[C@@H]13	none (no result: NR2E3 ag-1, NR2E3 ag-2, PG9 Ab binder)
O=C(CN1CCN(Cc2ccccc2)CC1)N/N=C\c1c2ccccc2cc2ccccc12	none (no result: NR2E3 ag-1, NR2E3 ag-2, PG9 Ab binder)
CCN(CC)c1ccc(S(=O)(=O)Nc2cc(Cl)ccc2Cl)cc1NC(=S)NC(=O)C1CCCC1	none | NR2E3 ag confirm inactive | GAL4-VP16 luc inactive
O=C1N/C(=C\c2ccc(O)cc2)C(O)=C1C=NCc1ccccc1	none | NR2E3 ag confirm 73 | GAL4-VP16 luc inactive
CN1Cc2nnn(Cc3ccccc3)c2-c2cc(F)ccc2S1(=O)=O	none (no result: NR2E3 ag-1, NR2E3 ag-2, PG9 Ab binder)
COC(=O)c1c(-c2ccc(OC)cc2)c2c(c3c4cc(F)ccc4n(S(=O)(=O)c4ccc(C)cc4)c13)C(=O)N(C)C2	none (no result: NR2E3 ag-1, NR2E3 ag-2)
CCN1/C(=C/c2ccc3ccccc3[n+]2CC)C=Cc2ccccc21	NR2E3 ag-1 88.5 | NR2E3 ag confirm 98.0 | GAL4-VP16 luc 87.6
C/C=C(/C)C(=O)OC1CC(C)(C)C[C@H]2C3=CC[C@@H]4[C@@]5(C)CCC(O[C@@H]6O[C@@H](C(=O)O)[C@@H](O)C(O[C@@H]7OC[C@H](O)[C@@H](O)[C@@H]7O[C@@H]7OC(CO)C(O)[C@@H](O)[C@@H]7O)C6O[C@@H]6OC(CO)C(O)C(O)C6O)[C@@](C)(CO)[C@@H]5CC[C@]4(C)[C@]3(C)CC(O)[C@@]12CO (stereo partly drawn)	none (no result: NR2E3 ag-2, PG9 Ab binder, NR1D1 modulator) | NR2E3 ag confirm inactive | GAL4-VP16 luc inactive
CCC(c1nnnn1-c1ccc2c(c1)OCCO2)N1CCN(c2cc(C)ccc2C)CC1 (stereo not drawn)	none (no result: NR2E3 ag-2)
COC(=O)c1c(C)oc2ccc(N(C(=O)c3ccncc3)S(=O)(=O)c3ccc4ccccc4c3)cc12	NR2E3 ag-1 89 | NR2E3 ag confirm 97 | GAL4-VP16 luc 87
CN(Cc1cccc(Cl)c1Cl)C(=O)c1cccc(S(=O)(=O)N2CCN(Cc3ccccc3)CC2)c1	none | NR2E3 ag confirm 85.7 | GAL4-VP16 luc inactive
O=C(OCCN1CCCC12CCC(c1ccccc1)CC2)c1ccccc1 (stereo not drawn)	none (no result: NR2E3 ag-1, NR2E3 ag-2, PG9 Ab binder)
Cn1nc(N)c2c(-c3ccc(Cl)cc3)c(C#N)c(N)nc21	none
CCCCCCCCC[n+]1cccc2c3ccccc3ccc21	NR2E3 ag-1 82.1 (no result: PG9 Ab binder, NR1D1 modulator) | NR2E3 ag confirm 99.1 | GAL4-VP16 luc 73.9
CN1C(=O)c2cc(NC(=O)c3cccc(F)c3)ccc2OC[C@@H]2O[C@H](CC(=O)NCc3ccccc3)CC[C@H]21	none (no result: NR2E3 ag-1, NR2E3 ag-2, PG9 Ab binder)
COC(=O)[C@@]12C[C@@H](CC(=O)N3CCN(C(=O)C4CC4)CC3)C(=O)N(Cc3ccc4c(c3)OCO4)C1=CCC(C)(C)C2	none (no result: NR2E3 ag-1, NR2E3 ag-2)
CCCS(=O)(=O)c1cnc(C2COc3ccccc3O2)nc1N (stereo not drawn)	none | NR2E3 ag confirm inactive | GAL4-VP16 luc inactive
O=C(NCc1ccncc1)c1ccc(-c2ccc(F)c(F)c2)c2ccoc12	NR2E3 ag-1 84 (no result: NR2E3 ag-2) | NR2E3 ag confirm 96 | GAL4-VP16 luc 82
C[C@H]1[C@@H]2C[C@@]3(O[C@H](c4ccc(C(F)(F)F)cc4)N=C3C[C@@H]1c1ccccc1)N(Cc1ccncc1)C2=O	none (no result: NR2E3 ag-1, NR2E3 ag-2)
COc1ccc(C2CC(c3ccccc3O)=NN2C(=O)c2ccccc2)cc1OC (stereo not drawn)	none
C=CCn1c(O)c(N=NC(=S)Nc2ccccc2F)c2ccccc21	NR2E3 ag-1 86 | NR2E3 ag confirm inactive | GAL4-VP16 luc inactive
COc1ccc(NC(=O)CNC(=O)Cc2cccc3ccccc23)cc1	none (no result: NR2E3 ag-2)
CCOC(=O)Cc1nnc2c(Nc3ccccc3F)nc3nonc3n12	NR2E3 ag-1 71.2 | NR2E3 ag confirm 74.0 | GAL4-VP16 luc inactive
CC1(C(=O)NS(=O)(=O)c2cccc(OC(F)F)c2)CCN1C(=O)Cc1ccsc1 (stereo not drawn)	none (no result: NR2E3 ag-2)
Cc1ccc(NS(=O)(=O)c2ccc(C3CCCCC3)cc2)cc1	NR2E3 ag-1 77 | NR2E3 ag confirm 94 | GAL4-VP16 luc inactive
CCCCc1ccc(S(=O)(=O)NCCc2ccncc2)cc1	none | NR2E3 ag confirm 72.5 | GAL4-VP16 luc inactive
Cc1ccc(NC(=O)c2c(C(F)(F)F)nn(C)c2SCc2cccc(C(F)(F)F)c2)cc1C	none | NR2E3 ag confirm inactive | GAL4-VP16 luc inactive
CCc1ccc(NC(=O)c2ccc(F)c(S(=O)(=O)NCC3COc4ccccc4O3)c2)cc1 (stereo not drawn)	none | NR2E3 ag confirm inactive | GAL4-VP16 luc inactive
Cc1ccc(S(=O)(=O)Nc2ccccc2NS(=O)(=O)c2ccc(C)cc2)cc1	none (no result: NR2E3 ag-2) | NR2E3 ag confirm inactive | GAL4-VP16 luc inactive
COc1ccccc1/C=C/CN1CCC(n2nccc2NC(=O)CCc2ccccc2)CC1	none | NR2E3 ag confirm inactive | GAL4-VP16 luc inactive
O=c1c(Br)ccc(Br)cc1Br	NR2E3 ag-1 71 (no result: NR2E3 ag-2) | NR2E3 ag confirm 100 | GAL4-VP16 luc inactive
CC(=O)Nc1ccc(OCc2cccc3ccccc23)cc1	none | NR2E3 ag confirm inactive | GAL4-VP16 luc inactive
Cc1ccc(-n2c(Cc3cccs3)nnc2SCC(=O)Nc2ccc(OCc3ccccc3)cc2)cc1	none (no result: NR2E3 ag-1, NR2E3 ag-2, PG9 Ab binder)
O=C(NC(=S)Nc1ccccc1N1CCOCC1)c1sc2ccccc2c1Cl	none
N#C/C(=C(/O)c1cccc(F)c1)c1nc2ccccc2s1	none
O=C(CSc1cc(Cl)ccc1Cl)N/N=C/c1ccc[nH]1	none (no result: NR2E3 ag-1, NR2E3 ag-2, PG9 Ab binder)
COCc1cc(C)nc(SCC(=O)Nc2cccc(C)c2C)c1C#N	none
C=CCn1c(O)c(N=NC(=S)Nc2cccc(C)c2)c2ccccc21	NR2E3 ag-1 80 | NR2E3 ag confirm inactive | GAL4-VP16 luc inactive
O=C(CCCN1C(=O)C(=Cc2ccc3c(c2)OCO3)SC1=S)Nc1ccc(C(=O)O)c(O)c1	none (no result: NR2E3 ag-2) | NR2E3 ag confirm inactive | GAL4-VP16 luc inactive
Cc1nnc2ccc(Oc3ccc(-c4ccccc4)cc3)nn12	none | NR2E3 ag confirm 91.0 | GAL4-VP16 luc 73.5
